ChEMBL document CHEMBL4425191, “Design, synthesis and biological evaluation of photoaffinity probes of antiangiogenic homoisoflavonoids” (2016)

Legend:
Type in all cases: functional
HUVEC = assay: Antiproliferative activity against human HUVEC cells after 48 hrs by alamar blue based fluorescence assay
How it was run: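 HUVECs, passages 5–8, cultured in EGM-2 (EBM plus growth-factor bullet kit, 2% FBS). 2,500 cells were seeded 24 h, then incubated 48 h with compound at 0.5 nM–500 µM. alamarBlue was added and fluorescence read 4 h later at 560/590 nm; curves were fitted versus DMSO. GI50 <100 µM was listed only for ≥50% reduction at the top dose.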

Y79 = assay: Antiproliferative activity against human Y79 cells after 48 hrs by alamar blue based fluorescence assay; details: Y79, 48 h
ARPE-19 = assay: Antiproliferative activity against human ARPE19 cells after 48 hrs by alamar blue based fluorescence assay; details: ARPE-19, 48 h
How it was run: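 ARPE19 cells grown in Ham's F-10 with 10% FBS and 1% pen-strep; 2,500 cells/well settled 24 h, then 48 h compound treatment over 0.5 nM–500 µM. alamarBlue fluorescence (560/590 nm) was read after 4 h; curves were fitted relative to DMSO. GI50 <100 µM was reported only where the highest concentration cut cell number by ≥50%.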

[1] = Antiproliferative activity against human 92-1 cells after 48 hrs by alamar blue based fluorescence assay
[2] = Antiproliferative activity against human HREC cells after 48 hrs by alamar blue based fluorescence assay
How it was run: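 Human retinal microvascular endothelial cells at passages 5–8, 2,500 per well, rested 24 h, then given test compound (0.5 nM–500 µM) for 48 h. Proliferation was read by alamarBlue 4 h after addition (ex 560, em 590 nm) and dose-response fitted against DMSO control. GI50 <100 µM was recorded only if ≥50% reduction occurred at the highest concentration.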

SMILES	GI50 (HUVEC) [µM]	GI50 (Y79) [µM]	GI50 (ARPE-19) [µM]	GI50 [1] [µM]	GI50 [2] [µM]
COc1ccc(CC2COc3cc(OC)c(OC)c(OC)c3C2=O)cc1OCC(=O)NCCCOc1ccc(C(=O)c2ccc(OCc3cn(CCOCCOCCOCCNC(=O)CCCC[C@@H]4SC[C@@H]5NC(=O)N[C@@H]54)nn3)cc2)cc1 (stereo not given in full)	> 100	> 100	> 100	> 100	0.072
COc1ccc(CC2COc3cc(OC)c(OC)c(OC)c3C2=O)cc1NC(=O)[C@H](Cc1ccc(OCCCC(=O)NCCCOc2ccc(C(=O)c3ccc(OCc4cn(CCOCCOCCOCCNC(=O)CCCC[C@@H]5SC[C@@H]6NC(=O)N[C@@H]65)nn4)cc3)cc2)cc1)NC(=O)OC(C)(C)C (stereo not given in full)	> 100	> 100	> 100	> 100	42
COc1ccc(CC2COc3cc(OCCCC(=O)NCCCOc4ccc(C(=O)c5ccc(OCc6cn(CCOCCOCCOCCNC(=O)CCCC[C@@H]7SC[C@@H]8NC(=O)N[C@@H]87)nn6)cc5)cc4)c(OC)c(OC)c3C2=O)cc1OC(=O)[C@H](Cc1ccccc1)NC(=O)OC(C)(C)C (stereo not given in full)	> 100	> 100	> 100	> 100	44
COc1ccc(CC2COc3cc(OC)c(OC)c(OC)c3C2=O)cc1NC(=O)[C@H](Cc1ccc(OCCCC(=O)O)cc1)NC(=O)OC(C)(C)C (stereo not given in full)	22	> 100	> 100	> 100	0.0079
COc1ccc(CC2COc3cc(OC)c(OC)c(OC)c3C2=O)cc1OC(=O)[C@H](Cc1ccc(OCC(=O)NCCCOc2ccc(C(=O)c3ccc(OCc4cn(CCOCCOCCOCCNC(=O)CCCC[C@@H]5SC[C@@H]6NC(=O)N[C@@H]65)nn4)cc3)cc2)cc1)NC(=O)OC(C)(C)C (stereo not given in full)	0.44	> 100	> 100	> 100	0.21
COc1ccc(CC2COc3cc(OC)c(OC)c(OC)c3C2=O)cc1OC(=O)[C@H](Cc1ccc(OCC(=O)O)cc1)NC(=O)OC(C)(C)C (stereo not given in full)	0.012	> 100	> 100	> 100	0.047
